Results reported in ChEMBL document CHEMBL1121766, “Chemical modification of aminoglycosides. 3. Synthesis of 2"-deoxykanamycins from neamine” (1981).
In brackets after ≈: the same amount, converted by molar mass.

Experiments:
Streptococcus pneumoniae = assay: Compound was tested in vitro for antibacterial activity against Streptococcus pneumoniae UC 41; format: functional
Outline: (§1)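 MIC by microplate broth dilution: serial twofold dilutions of antibiotic in brain-heart infusion broth, each well inoculated with standardized cell suspension to ~10^5 viable cells per mL of drug-supplemented medium. Incubated 37 °C for 20 h; MIC read as lowest concentration inhibiting visible growth.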

Serratia marcescens = assay: Compound was tested in vitro for antibacterial activity against Serratia marcescens UC 131; format: functional; outline: as §1
Proteus mirabilis = assay: Compound was tested in vitro for antibacterial activity against Proteus mirabilis UC 6671; format: functional; outline: as §1
Escherichia coli = assay: Compound was tested in vitro for antibacterial activity against Escherichia coli UC 45; format: functional; outline: as §1
Enterococcus faecalis = assay: Compound was tested in vitro for antibacterial activity against Streptococcus faecalis UC 694; format: functional; outline: as §1
Staphylococcus aureus = assay: Compound was tested in vitro for antibacterial activity against Staphylococcus aureus UC76; format: functional; outline: as §1
Streptococcus pyogenes = assay: Compound was tested in vitro for antibacterial activity against Streptococcus pyogenes UC 152; format: functional; outline: as §1
Klebsiella pneumoniae = assay: Compound was tested in vitro for antibacterial activity against Klebsiella pneumoniae UC 58; format: functional; outline: as §1
[1] = Compound was tested in vitro for antibacterial activity against Salmonella schottmuelleri UC 126; format: functional; outline: as §1
Pseudomonas aeruginosa [2] = assay: Compound was tested in vitro for antibacterial activity against Pseudomonas aeruginosa UC 3682; format: functional; outline: as §1
Pseudomonas aeruginosa [3] = assay: Compound was tested in vitro for antibacterial activity against Pseudomonas aeruginosa UC 6436; format: functional; outline: as §1
Pseudomonas aeruginosa [4] = assay: Compound was tested in vitro for antibacterial activity against Pseudomonas aeruginosa UC 3681; format: functional; outline: as §1
Pseudomonas aeruginosa [5] = assay: Compound was tested in vitro for antibacterial activity against Pseudomonas aeruginosa UC 3680; format: functional; outline: as §1
Proteus vulgaris = assay: Compound was tested in vitro for antibacterial activity against Proteus vulgaris UC 93; format: functional; outline: as §1
Pseudomonas aeruginosa [6] = assay: Compound was tested in vitro for antibacterial activity against Pseudomonas aeruginosa UC 95; format: functional; outline: as §1
Salmonella typhi = assay: Compound was tested in vitro for antibacterial activity against Salmonella typhi UC 215; format: functional, Salmonella enterica subsp. enterica serovar Typhi; conditions: Salmonella enterica
Outline: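 Microplate broth dilution: serial twofold antibiotic dilutions in brain-heart infusion broth, inoculated with a standardized cell suspension to a final ~10^5 viable cells per mL. Incubated 37 °C for 20 h. MIC read as the lowest concentration that inhibited visible growth.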

Pseudomonas aeruginosa [7] = assay: Compound was tested in vitro for antibacterial activity against Pseudomonas aeruginosa UC 3679; format: functional; outline: as §1
Pseudomonas aeruginosa [8] = assay: Compound was tested in vitro for antibacterial activity against Pseudomonas aeruginosa UC 3683; format: functional; outline: as §1

Q: With `NCC1OC(OC2C(N)CC(N)C(OC3CC(N)C(O)C(CO)O3)C2O)C(N)C(O)C1O` (stereo not drawn) as the compound, how does the MIC (Streptococcus pneumoniae) read?
A: 500 µg/mL (≈ 1070 µM)

Q: And the MIC (Serratia marcescens)?
A: 31.2 µg/mL (≈ 66.7 µM)

Q: And the MIC (Proteus mirabilis)?
A: 62.5 µg/mL (≈ 134 µM)

Q: What about the MIC (Escherichia coli) of the same compound?
A: 31.2 µg/mL (≈ 66.7 µM)

Q: And the MIC (Enterococcus faecalis)?
A: 1000 µg/mL (≈ 2140 µM)

Q: What about the MIC (Staphylococcus aureus) of the same compound?
A: 3.9 µg/mL (≈ 8.34 µM)

Q: What about the MIC (Streptococcus pyogenes) of the same compound?
A: 15.6 µg/mL (≈ 33.4 µM)

Q: What about the MIC (Klebsiella pneumoniae) of the same compound?
A: 3.9 µg/mL (≈ 8.34 µM)

Q: What about the MIC [1] of the same compound?
A: 15.6 µg/mL (≈ 33.4 µM)

Q: For `NCC1CCC(N)C(OC2C(N)CC(N)C(OC3CC(N)C(O)C(CO)O3)C2O)O1` (stereo not drawn), which MIC (Pseudomonas aeruginosa [2]) is on record?
A: 15.6 µg/mL (≈ 35.8 µM)

Q: What about the MIC (Pseudomonas aeruginosa [3]) of the same compound?
A: > 125 µg/mL

Q: What about the MIC (Pseudomonas aeruginosa [4]) of the same compound?
A: 15.6 µg/mL (≈ 35.8 µM)

Q: And the MIC (Pseudomonas aeruginosa [5])?
A: 7.8 µg/mL (≈ 17.9 µM)

Q: What about the MIC (Streptococcus pneumoniae) of the same compound?
A: 250 µg/mL (≈ 574 µM)

Q: And the MIC (Proteus vulgaris)?
A: 31.2 µg/mL (≈ 71.6 µM)

Q: And the MIC (Serratia marcescens)?
A: 15.6 µg/mL (≈ 35.8 µM)

Q: What about the MIC (Proteus mirabilis) of the same compound?
A: 62.5 µg/mL (≈ 144 µM)

Q: And the MIC (Escherichia coli)?
A: 62.5 µg/mL (≈ 144 µM)

Q: And the MIC (Pseudomonas aeruginosa [6])?
A: 7.8 µg/mL (≈ 17.9 µM)

Q: What about the MIC (Pseudomonas aeruginosa [6]; Pseudomonas aeruginosa, read-out: MIC) of the same compound?
A: 15.6 µg/mL (≈ 35.8 µM)

Q: And the MIC (Enterococcus faecalis)?
A: 250 µg/mL (≈ 574 µM)

Q: And the MIC (Staphylococcus aureus)?
A: < 1 µg/mL

Q: What about the MIC (Streptococcus pyogenes) of the same compound?
A: 7.8 µg/mL (≈ 17.9 µM)

Q: And the MIC (Salmonella typhi)?
A: 15.6 µg/mL (≈ 35.8 µM)

Q: What about the MIC (Pseudomonas aeruginosa [7]) of the same compound?
A: 7.8 µg/mL (≈ 17.9 µM)

Q: What about the MIC (Pseudomonas aeruginosa [8]) of the same compound?
A: 7.8 µg/mL (≈ 17.9 µM)

Q: And the MIC (Klebsiella pneumoniae)?
A: 3.9 µg/mL (≈ 8.95 µM)

Q: And the MIC [1]?
A: 15.6 µg/mL (≈ 35.8 µM)
